Test [1] deals with Canis familiaris. Kind of test: Inhibition of gastric acid secretion at 20 mg/kg oral administration to dogs. In kind it is functional. Particulars: Canis lupus familiaris, Stomach. The procedure, abridged: (§1)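 Unanesthetized female beagle dogs with chronic gastric fistula; compound in 50 mL aqueous 1% methylcellulose delivered into stomach via fistula cannula 60 min before gastrin tetrapeptide (64 μg/kg sc, maximal secretory dose). Gastric output drained by gravity over three 30-min periods; acid concentration by titration to pH 7 with 0.01 N NaOH; percent decrease in acid concentration versus placebo trial in same animal; dose as base weight.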

For test [2], the system named is Canis familiaris. Kind of test: Inhibition of gastric acid secretion at 10 mg/kg oral administration to dogs. In kind it is functional. Particulars: Canis lupus familiaris, Stomach. The procedure, abridged:
as §1

Test [3] relates to Canis familiaris. The experiment in a line: Inhibition of gastric acid secretion at 40 mg/kg oral administration to dogs. In kind it is functional. Particulars: Canis lupus familiaris, Stomach. In outline:
as §1

For test [4], the system named is Canis familiaris. Kind of test: Acid concentration of gastrin tetrapeptide stimulated inhibition of gastric secretion when administered perorally in dogs. In kind it is functional. Particulars: Canis lupus familiaris, Stomach, po. In outline: (§2)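 Unanesthetized female beagle dogs with chronic gastric fistula; compound in 50 mL 1% aqueous methylcellulose given into stomach via fistula cannula 60 min before stimulant (gastrin tetrapeptide 64 μg/kg sc, or histamine dihydrochloride 64 μg base/kg sc). Output drained by gravity, three 30-min periods; volume measured, acid concentration titrated to pH 7 with 0.01 N NaOH, output = volume × concentration. Percent change vs placebo trial in same dog.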

The subject of test [5] is Canis familiaris. The experiment in a line: Volume of histamine stimulated inhibition of gastric secretion when administered perorally in dogs. In kind it is functional. Particulars: Canis lupus familiaris, Stomach, po. The procedure, abridged: as §2
Test [6] relates to Canis familiaris. The experiment in a line: Acid concentration of histamine stimulated inhibition of gastric secretion when administered perorally in dogs. In kind it is functional. Particulars: Canis lupus familiaris, Stomach, po. The procedure, abridged:
as §2

The test system of test [7] is Canis familiaris. Kind of test: Volume of gastrin tetrapeptide stimulated inhibition of gastric secretion when administered perorally in dogs. In kind it is functional. Particulars: Canis lupus familiaris, Stomach, po. In outline:
as §2

Test [8] has as its system Canis familiaris. The experiment in a line: Acid output of histamine stimulated inhibition of gastric secretion when administered perorally in dogs. In kind it is functional. Particulars: Canis lupus familiaris, Stomach, po. In outline:
as §2

Test [9] concerns Canis familiaris. Kind of test: Acid output of gastrin tetrapeptide stimulated inhibition of gastric secretion when administered perorally in dogs. In kind it is functional. Particulars: Canis lupus familiaris, Stomach, po. In outline: as §2
Test [10] has as its system Canis familiaris. Kind of test: Inhibition of gastric acid secretion at 40 mg/kg oral administration to dogs; Compound is CNS (central nervous system) effective. In kind it is functional, organism-based. On the set-up: dose 40 mg/kg. Particulars: Canis lupus familiaris, Stomach. The procedure, abridged: as §1

Regarding `COc1ccnc(N(CCN(C(C)C)C(C)C)C(=O)N(C)C)c1`, at 20 mg/kg the inhibition in vivo in the test on Canis familiaris [1] was 84%. In addition, at 10 mg/kg the inhibition in vivo in the test with Canis familiaris [2] was 64%.

`CCCN(CCC)CCN(C(=O)N(C)C)c1cc(C)cc(C)n1` came in with an inhibition in vivo at 20 mg/kg with Canis familiaris [1] of 22%. Testing at 40 mg/kg in the test on Canis familiaris [3] gave an inhibition in vivo of 93%.

For `Cc1cc(C)nc(N(CCN(C(C)C)C(C)C)C(=O)N(C)C)c1.Cl`, the median effective dose (ED50) in the test with Canis familiaris [4] came out at 6.8 mg/kg; in the test on Canis familiaris [5] it was 12.6 mg/kg; with Canis familiaris [6] it was 9.6 mg/kg; in the test with Canis familiaris [7], 3.8 mg/kg; in the test with Canis familiaris [8] it was 5.1 mg/kg; with Canis familiaris [9], 3.3 mg/kg. Also, in the test with Canis familiaris [1], the inhibition in vivo at 20 mg/kg came to 100%. In the test with Canis familiaris [2], this compound gave an inhibition in vivo at 10 mg/kg of 70%.

With `CC(C)N(CCN(C(=O)N(C)C)c1ccccn1)C(C)C`, 20 mg/kg produced 17% inhibition in vivo in the test with Canis familiaris [1]. Besides, in the test on Canis familiaris [3], the inhibition in vivo at 40 mg/kg came out at 82%.

As to `Cc1ccnc(N(CCN(C(C)C)C(C)C)C(=O)N(C)C)c1`, in the test on Canis familiaris [1], the inhibition in vivo at 20 mg/kg was 95%. 10 mg/kg produced 79% inhibition in vivo with Canis familiaris [2].

For `CNCCN(C(=O)N(C)C)c1cc(C)cc(C)n1`, in the test with Canis familiaris [3], at 40 mg/kg the inhibition in vivo was 20%.

In the test with Canis familiaris [1], `Cc1cc(Cl)nc(N(CCN(C(C)C)C(C)C)C(=O)N(C)C)c1` had an inhibition in vivo at 20 mg/kg of 71%. In addition, 10 mg/kg produced 52% inhibition in vivo in the test on Canis familiaris [2].

As for `Cc1cc(C)nc(N(CCN(C(C)C)C(C)C)C(N)=O)c1`, the inhibition in vivo at 20 mg/kg in the test on Canis familiaris [1] turned out to be 18%. Also, in the test with Canis familiaris [10], the inhibition result is reported as “CNS effect”.

`Cc1cccc(N(CCN(C(C)C)C(C)C)C(=O)N(C)C)n1` came in with an inhibition in vivo at 20 mg/kg in the test on Canis familiaris [1] of 87%. In the test on Canis familiaris [2], testing at 10 mg/kg gave an inhibition in vivo of 54%.

`Cc1cc(C)nc(N(CCNC(C)C)C(=O)N(C)C)c1` yielded an inhibition in vivo at 20 mg/kg with Canis familiaris [1] of 33%. At 40 mg/kg the inhibition in vivo in the test on Canis familiaris [3] was 42%.

The compound `Cc1ccc(N(CCN(C(C)C)C(C)C)C(=O)N(C)C)nc1` returned an inhibition in vivo at 20 mg/kg in the test with Canis familiaris [1] of 19%. Besides, the inhibition in vivo at 40 mg/kg in the test on Canis familiaris [3] came out at 33%.

`Cc1cc(N(CCN(C(C)C)C(C)C)C(=O)N(C)C)nc(C)c1Cl`: in the test with Canis familiaris [1], the inhibition in vivo at 20 mg/kg stood at 95%. In addition, the inhibition in vivo at 10 mg/kg with Canis familiaris [2] stood at 62%.

In the case of `Cc1cc(C)nc(N(CCN(C)C)C(=O)N(C)C)c1`, 20 mg/kg produced 58% inhibition in vivo in the test on Canis familiaris [1]. Besides, in the test on Canis familiaris [3], 40 mg/kg produced 58% inhibition in vivo. The same compound came in with an inhibition in vivo at 10 mg/kg in the test with Canis familiaris [2] of 14%.

`CN/C(=N\CCSCc1nc[nH]c1C)NC#N` [CIMETIDINE]: the ED50 in the test with Canis familiaris [4] was determined as 6.4 mg/kg; with Canis familiaris [5], 3.5 mg/kg; in the test with Canis familiaris [6], 5 mg/kg; in the test with Canis familiaris [7], 3.9 mg/kg; with Canis familiaris [8], 2.6 mg/kg; with Canis familiaris [9], 3.6 mg/kg.

In the test with Canis familiaris [1], `CC(C)N(CCN(C(=O)N(C)C)c1ccc(Cl)cn1)C(C)C` had an inhibition in vivo at 20 mg/kg of 63%. For the same compound, in the test with Canis familiaris [2], the inhibition in vivo at 10 mg/kg came out at 44%.

`CNC(=O)N(CCN(C(C)C)C(C)C)c1cc(C)cc(C)n1` had an inhibition in vivo at 20 mg/kg in the test with Canis familiaris [1] of 44%. Further, in the test on Canis familiaris [10], the inhibition entry is “CNS effect”.

The compound `CC(C)N(CCN(C(=O)N(C)C)c1cccc(Cl)n1)C(C)C` yielded an inhibition in vivo at 20 mg/kg in the test on Canis familiaris [1] of 78%.

As for `Cc1cc(C)nc(N(CCCN(C(C)C)C(C)C)C(=O)N(C)C)c1`, the inhibition in vivo at 20 mg/kg in the test with Canis familiaris [1] turned out to be 0%. Besides, the inhibition in vivo at 40 mg/kg in the test on Canis familiaris [3] was determined as 35%.

In the case of `Cc1cc(C)nc(N(CCCCN(C(C)C)C(C)C)C(=O)N(C)C)c1`, the inhibition in vivo at 20 mg/kg with Canis familiaris [1] amounted to 5%. Also, the inhibition in vivo at 40 mg/kg in the test on Canis familiaris [3] amounted to 3%.

Usually inhibition in vivo stands for the share of the control response that was lost under treatment. The ED50 is the dose at which the effect has come halfway, by size or by number of responders. A lower ED50 goes with an effect at a small dose.

The values above are taken from ChEMBL document CHEMBL1122360, “Inhibitors of gastric acid secretion: antisecretory 2-pyridylurea derivatives” (1983).
